Legend:
Mus musculus [1] = assay: Induction of spontaneous locomotor activity in Swiss-Webster albino mouse assessed as total activity AUC at 27.2 umol/kg, ip; type: functional, organism-based; details: tested as the 2H-labelled form
Outline: (§1)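 Mice weighing 22–24 g, acclimated at least 2 weeks, fed and watered freely until testing, and split into groups of five, each mouse used once. Sulfate salts in normal saline given ip at 0.2 mL/10 g. Controls received saline. Activity was counted as photocell beam interruptions in six-beam circular cages. Tests ran between 11:00 a.m. and 5:00 p.m.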

Mus musculus [2] = assay: Induction of spontaneous locomotor activity in Swiss-Webster albino mouse assessed as time required to show activity at 27.2 umol/kg, ip measured every 10 mins in first hour followed by every hour for 5 hrs; type: functional; outline: as §1
[3] = Potency ratio of compound LD50 to protioamphetamine LD50 for ip dosed Swiss-Webster mouse; type: ADME, organism-based; details: in vivo
[4] = Acute toxicity in ip dosed Swiss-Webster mouse measured for 24 hrs; type: organism-based; details: in vivo
Outline: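 Groups of mice given three intraperitoneal doses (313, 353 and 394 μM/kg), 14–22 mice per dose, observed for 24 h. LD50 in mg/kg derived from regression dose-response curves by the Litchfield and Wilcoxon method.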

Mus musculus [5] = assay: Induction of spontaneous locomotor activity in Swiss-Webster albino mouse assessed as time required to show activity at 10 mg/kg, ip measured every 10 mins in first hour followed by every hour for 5 hrs; type: functional; details: route intraperitoneal; outline: as §1
Mus musculus [6] = assay: Induction of spontaneous locomotor activity in Swiss-Webster albino mouse assessed as total activity AUC at 10 mg/kg, ip; type: functional, organism-based; parameters: dose 10 mg/kg; outline: as §1
Mus musculus [7] = assay: Induction of spontaneous locomotor activity in Swiss-Webster albino mouse assessed as time required to show activity at 10.6 mg/kg, ip measured every 10 mins in first hour followed by every hour for 5 hrs; type: functional; details: route intraperitoneal; outline: as §1
Mus musculus [8] = assay: Induction of spontaneous locomotor activity in Swiss-Webster albino mouse assessed as total activity AUC at 10.6 mg/kg, ip; type: functional, organism-based; parameters: dose 10.6 mg/kg; details: tested as the 2H-labelled form; outline: as §1

Which AUC (Mus musculus [1]) does the source give for `CC(N)Cc1ccccc1` (racemic; 2) here?
The AUC was 349 cm2.

With `CC(N)Cc1ccccc1` (racemic; 5) as the compound, how does the AUC (Mus musculus [1]) read?
Its AUC is 355 cm2.

With `O=S(=O)(O)O.[2H]C(C)(N)Cc1ccccc1` (racemic) as the compound, how does the Time (Mus musculus [2]) read?
Its Time is 100 min.

With `O=S(=O)(O)O.[2H]c1c([2H])c([2H])c(C([2H])([2H])C(C)N)c([2H])c1[2H]` (racemic) as the compound, how does the selectivity ratio [3] read?
The selectivity ratio was 1.13.

What about the Time (Mus musculus [2]) of the same compound?
The Time was 80 min.

What about the LD50 at 24 h [4] of the same compound?
Its LD50 at 24 h is 140 mg/kg.

With `C[C@H](N)Cc1ccccc1.C[C@H](N)Cc1ccccc1.O=S(=O)(O)O` [DEXTROAMPHETAMINE SULFATE] as the compound, how does the Time (Mus musculus [5]) read?
Its Time is 70 min.

And the LD50 at 24 h [4]?
Its LD50 at 24 h is 123 mg/kg.

And the AUC (Mus musculus [6])?
The AUC was 350 cm2.

Which selectivity ratio [3] does the source give for `O=S(=O)(O)O.[2H]c1c([2H])c([2H])c(C([2H])([2H])C([2H])(N)C([2H])([2H])[2H])c([2H])c1[2H]` (racemic) here?
Its selectivity ratio is 1.2.

What about the LD50 at 24 h [4] of the same compound?
The LD50 at 24 h was 149 mg/kg.

And the Time (Mus musculus [7])?
Its Time is 120 min.

With `CC(N)Cc1ccccc1` (racemic; 6) as the compound, how does the AUC (Mus musculus [1]) read?
Its AUC is 374 cm2.

Which Time (Mus musculus [2]) does the source give for `O=S(=O)(O)O.[2H]C(c1ccccc1)C(C)N` (racemic) here?
The Time was 75 min.

With `CC(N)Cc1ccccc1` (racemic; 3) as the compound, how does the AUC (Mus musculus [1]) read?
The AUC was 367 cm2.

For `CC(N)Cc1ccccc1` (racemic; 4), which AUC (Mus musculus [1]) is on record?
The AUC was 370 cm2.

What does the source list for `O=S(=O)(O)O.[2H]C([2H])([2H])C([2H])(N)C([2H])([2H])c1ccccc1` (racemic)?
selectivity ratio [3]: 1.16; Time (Mus musculus [2]): 100 min; LD50 at 24 h [4]: 143 mg/kg

Which AUC (Mus musculus [8]) does the source give for `CC(N)Cc1ccccc1` (racemic) here?
The AUC was 350 cm2.

Which Time (Mus musculus [2]) does the source give for `O=S(=O)(O)O.[2H]C(C)(N)C([2H])([2H])c1ccccc1` (racemic) here?
Its Time is 105 min.

Reference: ChEMBL document CHEMBL3244257, “Effects of deuteration on locomotor activity of amphetamine” (J Med Chem, 1978)
